In ChEMBL document CHEMBL3351911, “Synthesis and evaluation of N⁶-substituted apioadenosines as potential adenosine A₃ receptor modulators” (Bioorg Med Chem, 2014):
pIC50, pKi: −log10 of the molar value. Activity calls are given as the source filed them. No cut-off for these calls is given here.

Key:
[1] = biological target: T1, Adenosine receptor A1 (Homo sapiens) (UniProt P30542); experiment: Displacement of [3H]N6-[(R)-1-methyl-2-phenylethyl]adenosine from human recombinant A1AR expressed in CHO cells at 10 uM; type: cell-based
T1 sequence (whole entry): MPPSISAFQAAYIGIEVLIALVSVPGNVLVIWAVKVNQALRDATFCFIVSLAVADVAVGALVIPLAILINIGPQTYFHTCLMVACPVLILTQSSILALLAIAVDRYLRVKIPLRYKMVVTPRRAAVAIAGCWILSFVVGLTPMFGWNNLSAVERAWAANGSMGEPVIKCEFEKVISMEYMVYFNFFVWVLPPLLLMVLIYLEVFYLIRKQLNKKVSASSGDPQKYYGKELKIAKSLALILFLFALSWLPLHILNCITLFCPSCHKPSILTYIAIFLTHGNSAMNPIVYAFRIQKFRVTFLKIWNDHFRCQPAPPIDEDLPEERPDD
Procedure, shortened: (§1)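 Single-concentration radioligand displacement at 10 μM. Membranes came from CHO cells stably expressing human A1AR or A3AR, or HEK293 cells stably expressing human A2AAR. Agonist radioligands were [3H]N6-[(R)-1-methyl-2-phenylethyl]adenosine (A1), [3H]2-[p-(2-carboxyethyl)phenylethylamino]-5′-N-ethylcarboxamidoadenosine (A2A) and [125I]N6-(4-amino-3-iodobenzyl)adenosine-5′-N-methyluronamide (A3). Read-out was percent inhibition of binding.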

[2] = biological target: T2, Adenosine receptor A3 (Homo sapiens) (UniProt P0DMS8); experiment: Displacement of [125I]N6-(4-amino-3-iodobenzyl)adenosine-50-N-methyluronamide from human recombinant A3AR expressed in CHO cells at 10 uM; type: cell-based; procedure, shortened: as §1
T2 sequence (whole entry): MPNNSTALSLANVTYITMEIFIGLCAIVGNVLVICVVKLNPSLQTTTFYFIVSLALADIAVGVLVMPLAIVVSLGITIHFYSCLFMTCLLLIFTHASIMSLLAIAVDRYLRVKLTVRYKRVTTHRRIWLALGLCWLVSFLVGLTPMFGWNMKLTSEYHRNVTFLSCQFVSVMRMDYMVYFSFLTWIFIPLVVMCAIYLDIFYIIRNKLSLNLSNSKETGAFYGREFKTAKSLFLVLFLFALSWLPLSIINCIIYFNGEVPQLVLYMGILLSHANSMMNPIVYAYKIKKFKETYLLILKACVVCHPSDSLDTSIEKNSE

[3] = biological target: Adenosine receptor A2a (Homo sapiens) (UniProt P29274); experiment: Displacement of [3H]2-[p-(2-carboxyethyl)phenylethylamino]-50-N-ethylcarboxamidoadenosine from human recombinant A2AR expressed in HEK293 cells at 10 uM; type: cell-based; procedure, shortened: as §1
[4] = biological target: T2, Adenosine receptor A3 (Homo sapiens); experiment: (§2) Agonist activity at human recombinant A3AR expressed in CHO cells assessed as inhibition of forskolin-induced stimulation of cAMP production; type: functional, cell-based
[5] = biological target: T3, Adenosine receptor A3 (Homo sapiens, UniProt P0DMS8); experiment: as §2; type: functional, cell-based
T3 sequence (P0DMS8 whole entry): T2 sequence (whole entry)

[6] = biological target: T3, Adenosine receptor A3; experiment: Displacement of [125I]N6-(4-amino-3-iodobenzyl)adenosine-50-N-methyluronamide from human recombinant A3AR expressed in CHO cells; type: cell-based
Procedure, shortened: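 Competition binding used membranes of CHO cells stably expressing human A3AR and the agonist radioligand [125I]N6-(4-amino-3-iodobenzyl)adenosine-5′-N-methyluronamide. IC50 values from competition curves were converted to Ki by Cheng-Prusoff. Values are mean ± S.E.M.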

[7] = biological target: T1, Adenosine receptor A1 (Homo sapiens); experiment: Displacement of [3H]N6-[(R)-1-methyl-2-phenylethyl]adenosine from human recombinant A1AR expressed in CHO cells at 50 uM; type: cell-based
Procedure, shortened: (§3)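 Percent inhibition of agonist radioligand binding measured at a single 50 μM test concentration. A1: CHO cell membranes with stably expressed human A1AR and [3H]N6-[(R)-1-methyl-2-phenylethyl]adenosine. A2A: HEK293 cell membranes with stably expressed human A2AAR and [3H]2-[p-(2-carboxyethyl)phenylethylamino]-5′-N-ethylcarboxamidoadenosine.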

[8] = biological target: Adenosine receptor A2a (Homo sapiens) (UniProt P29274); experiment: Displacement of [3H]2-[p-(2-carboxyethyl)phenylethylamino]-50-N-ethylcarboxamidoadenosine from human recombinant A2AR expressed in HEK293 cells at 50 uM; type: cell-based; procedure, shortened: as §3
[9] = biological target: T2, Adenosine receptor A3 (Homo sapiens); experiment: Modulatory activity at human recombinant A3AR expressed in CHO cells assessed as inhibition of forskolin-induced stimulation of cAMP production; type: functional, cell-based
Procedure, shortened: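 CHO cells stably expressing human A3AR were plated and grown 24 h, then washed in DMEM with 50 mM HEPES, pH 7.4. Compounds and/or agonist were added with rolipram (10 μM) and adenosine deaminase (3 units/mL). Forskolin (10 μM) was added at 45 min and incubation ran 15 more min. Cells were lysed in 0.1 M HCl. cAMP was measured by competitive binding of [3H]cAMP (2 nM) to protein kinase A, with a cAMP standard curve, filtration and scintillation counting.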

Chain of Adenosine receptor A2a (Homo sapiens) (P29274 whole entry): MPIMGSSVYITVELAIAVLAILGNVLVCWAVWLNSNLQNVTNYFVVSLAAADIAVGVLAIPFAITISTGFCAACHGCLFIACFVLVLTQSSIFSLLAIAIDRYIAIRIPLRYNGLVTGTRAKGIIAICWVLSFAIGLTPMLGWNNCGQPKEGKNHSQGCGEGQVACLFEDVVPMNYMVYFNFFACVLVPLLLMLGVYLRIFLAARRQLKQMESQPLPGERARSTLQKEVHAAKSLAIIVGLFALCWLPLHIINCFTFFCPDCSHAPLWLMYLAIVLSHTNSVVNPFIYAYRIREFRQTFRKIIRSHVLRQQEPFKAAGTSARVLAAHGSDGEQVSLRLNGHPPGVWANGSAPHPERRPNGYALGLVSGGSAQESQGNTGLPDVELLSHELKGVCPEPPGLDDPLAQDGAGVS

Structure (SMILES) | inhibition [1] [%] | inhibition [2] [%] | inhibition [3] [%] | other results
Nc1ncnc2c1ncn2[C@@H]1OC[C@H](CO)[C@H]1O | 6 | 32 | 19 | –
Nc1ncnc2c1ncn2[C@H]1C[C@@H](CO)CO1 | 10 | 31 | 15 | –
Nc1ncnc2c1ncn2[C@H]1C[C@H](CO)CO1 | – | 7 | – | inhibition [7]: 0%
CCNC(=O)[C@@H]1CO[C@@H](n2cnc3c(N)ncnc32)[C@@H]1O | 8 | 10 | 9 | –
Nc1ncnc2c1ncn2[C@@H]1OC[C@@H](CO)[C@H]1O | – | 7 | – | inhibition [8]: 76%; inhibition [7]: 74%
CCNC(=O)OC[C@]1(O)CO[C@@H](n2cnc3c(N)ncnc32)[C@@H]1O | 9 | 6 | 12 | –
Nc1ncnc2c1ncn2[C@@H]1OC[C@](O)(CO)[C@H]1O | 6 | 35 | 19 | –
CCNC(=O)OC[C@@H]1CO[C@@H](n2cnc3c(N)ncnc32)[C@@H]1O | 7 | 8 | 2 | –
CNC(=O)OC[C@@]1(O)CO[C@@H](n2cnc3c(N)ncnc32)[C@@H]1O | 12 | 26 | 10 | –
Nc1ncnc2c1ncn2[C@@H]1OC[C@@](O)(CO)[C@H]1O | – | 10 | – | inhibition [8]: 64%; inhibition [7]: 0%

Now from value to compound, other results behind:

inhibition [1] [%] | inhibition [2] [%] | inhibition [3] [%] | Structure (SMILES) | other results
27 | 48 | 17 | OC[C@@]1(O)CO[C@@H](n2cnc3c(NCc4cccc(I)c4)ncnc32)[C@@H]1O | –
13 | – | 14 | COc1ccc(Cl)cc1CNc1ncnc2c1ncn2[C@@H]1OC[C@@](O)(CO)[C@H]1O | Emax [4]: 50.9%; pIC50 [5]: 5.81; pKi [6]: 5.51
19 | 44 | 15 | OC[C@]1(O)CO[C@@H](n2cnc3c(NCc4cccc(Cl)c4)ncnc32)[C@@H]1O | –
10 | 43 | 10 | OC[C@@]1(O)CO[C@@H](n2cnc3c(NCc4cccc(Cl)c4)ncnc32)[C@@H]1O | –
6 | 3 | 12 | Nc1c2ncn([C@@H]3OC[C@@](O)(CO)[C@H]3O)c2nc[n+]1Cc1cccc(Cl)c1 | –
12 | – | 17 | COc1ccc(Cl)cc1CNc1ncnc2c1ncn2[C@@H]1OC[C@](O)(CO)[C@H]1O | Activity [9]: inactive; pKi [6]: 6.01
35 | 45 | 22 | OC[C@]1(O)CO[C@@H](n2cnc3c(NCc4cccc(I)c4)ncnc32)[C@@H]1O | –
